As a reminder, the inhibition is the share of the control response that was lost under treatment. High values mean a strong effect, low ones a weak effect. Broadly, the IC50 is the point on the concentration scale where inhibition reaches its midpoint. Low readings indicate greater potency, high ones weaker potency.

The values below come from ChEMBL document CHEMBL2390881, “Identification of M. tuberculosis thioredoxin reductase inhibitors based on high-throughput docking using constraints” (J Med Chem, 2013).

Experiment [1] has as its target T1, Thioredoxin reductase (Mycobacterium tuberculosis) (UniProt P9WHH1).
T1 sequence (whole entry): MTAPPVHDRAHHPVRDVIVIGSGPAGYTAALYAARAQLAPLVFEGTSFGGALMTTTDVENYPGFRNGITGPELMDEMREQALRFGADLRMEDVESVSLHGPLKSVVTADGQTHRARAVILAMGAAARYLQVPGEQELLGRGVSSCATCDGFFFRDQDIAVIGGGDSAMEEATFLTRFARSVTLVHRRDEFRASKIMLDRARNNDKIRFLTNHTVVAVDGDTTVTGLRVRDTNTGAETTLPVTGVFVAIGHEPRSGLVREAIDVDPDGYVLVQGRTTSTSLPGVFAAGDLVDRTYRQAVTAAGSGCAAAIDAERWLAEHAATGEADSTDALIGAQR
The experiment can be described thus: Inhibition of Mycobacterium tuberculosis TrxR at 1.67 uM after 10 mins by microplate reader analysis. The essentials: (§1)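 MtTrxR, MtTrxB and MtTPx from M. tuberculosis, expressed in E. coli. Enzyme preincubated 10 min at 25 °C with 10 μM MtTrxB, 5 μM MtTPx, 225 μM NADPH and 0.06-45 μM compound in 50 mM HEPES pH 7.4, 1 mM EDTA. Started with 73 μM t-butylhydroperoxide. Initial NADPH oxidation rate read at 340 nm, 25 °C. Triplicates, outliers removed. IC50 by four-parameter fit, mean of ≥3 assays.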

Experiment [2] addresses T1, Thioredoxin reductase (Mycobacterium tuberculosis). Put plainly: Inhibition of Mycobacterium tuberculosis TrxR at 15 uM after 10 mins by microplate reader analysis. Put shortly: as §1
For experiment [3] the target is unchanged. Put plainly: Inhibition of Mycobacterium tuberculosis TrxR at 45 uM after 10 mins by microplate reader analysis. The essentials:
as §1

Experiment [4] has the same target. Put plainly: Inhibition of Mycobacterium tuberculosis TrxR at 5 uM after 10 mins by microplate reader analysis. The essentials:
as §1

In experiment [5] the target is Thioredoxin reductase (Homo sapiens) (UniProt Q16881+Q9NNW7+Q86VQ6). Put plainly: Inhibition of human TrxR at 100 uM by spectrophotometry. The format is protein assay. Put shortly: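 Human placenta TrxR1 (2.8 nM final) with 200 μM NADPH in 100 mM potassium phosphate, 2 mM EDTA, pH 7.4. Inhibitor added up to 100 μM final, then reaction started with 3 mM DTNB. Absorbance followed at 412 nm at 25 °C against inhibitor-free control. At least three independent experiments; apparent activation scored as no inhibition.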

Experiment [6] can be described thus: Selectivity index, ratio of IC50 for human TrxR to IC50 for Mycobacterium tuberculosis TrxR. Put shortly: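 Estimated from HsTrxR inhibition at 100 μM (DTNB assay) and the MtTrxR IC50, assuming that ≤10% HsTrxR inhibition at 100 μM reflects an IC50 of >300 μM.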
Another experiment concerns the target T2, Thioredoxin reductase (Mycobacterium tuberculosis, UniProt P9WHH1).
T2 sequence (P9WHH1 whole entry): T1 sequence (whole entry)
Put plainly: Inhibition of Mycobacterium tuberculosis TrxR after 10 mins by microplate reader analysis. The essentials: as §1

Some results are limits rather than exact numbers.

For the compound `CSCCNC1CCN(c2ccc(NC(=O)CCCCc3ccccc3)cc2)CC1`, the inhibition in experiment [1] worked out at 27%; in experiment [2], 33.7%; in experiment [3] it was 28%; in experiment [4], 29.7%; in experiment [5], 0%. Also, the Ratio IC50 in experiment [6] was more than 3. The compound further registered a half-inhibitory concentration (IC50) against Thioredoxin reductase of 100 µM.
Consider `O=C(Nc1ccc(N2CCC(NCCOc3cccnc3)CC2)cc1)c1cnccn1`, for which the inhibition was 5% in experiment [1], 16.3% in experiment [2] and 12% in experiment [4].
Consider `O=C(O)[C@H](Cc1cc2ccccc2[nH]1)NCc1c[nH]c2ccccc12`, for which the inhibition in experiment [1] was found to be 26.7%; in experiment [2] it was 43.3%; in experiment [3], 31%; in experiment [4], 31.7%; in experiment [5], 10.4%. The Ratio IC50 in experiment [6] is more than 10. Half-maximal inhibition against Thioredoxin reductase (IC50) was put at 30 µM.
Regarding `NC1=C(c2nc(-c3ccccc3)cs2)C(=O)CN1c1ccc(S(N)(=O)=O)cc1`, the inhibition in experiment [1] came to 8.4%; in experiment [2] it was 12.8%; in experiment [3], 25%; in experiment [4], 9.9%; in experiment [5], 0%. Besides, the Ratio IC50 in experiment [6] was more than 2. On Thioredoxin reductase, this compound had an IC50 of 200 µM.
Take `COc1ccc2nc(C)cc(Nc3ccc(O)cc3)c2c1`: the inhibition in experiment [1] turned out to be 25.6%; in experiment [2], 51.6%; in experiment [3], 68%; in experiment [4], 36%; in experiment [5] it was 31.6%. The Ratio IC50 in experiment [6] is more than 8. On Thioredoxin reductase, this compound displayed an IC50 of 12.5 µM.
In the case of `Nc1ccc(N2CCCCC2)cc1`, the inhibition in experiment [1] worked out at 9.5%; in experiment [2], 35.7%; in experiment [3], 55%; in experiment [4] it was 17%; in experiment [5], 0%. Besides, in experiment [6], the Ratio IC50 was more than 10. At Thioredoxin reductase, it took 33.4 µM to reach half-maximal inhibition (IC50).
For the compound `C=CCc1cccc(/C=N/NC(=O)CCC2C(=O)NN=C2C)c1O` (stereo not given), the inhibition in experiment [1] is 31.7%; in experiment [2], 31.7%; in experiment [3] it was 26%; in experiment [4] it was 31%; in experiment [5] it was 0%. The Ratio IC50 in experiment [6] is more than 10.
Take `c1ccc2sc(CNc3ccc(N4CCCCC4)cc3)nc2c1`: the inhibition was 24% in experiment [1]; 44.4% in experiment [2]; 67% in experiment [3]; 39.7% in experiment [4]; 17.1% in experiment [5]. The Ratio IC50 in experiment [6] is more than 10. At Thioredoxin reductase, this compound gave a half-maximal inhibitory concentration (IC50) of 15.8 µM.
On to `Nc1nc(-c2cc3ccc(O)cc3oc2=O)cs1`, for which the inhibition came out at 10.6% in experiment [1]; 19.7% in experiment [2]; 36.4% in experiment [3]; 17.3% in experiment [4]; 0% in experiment [5]. Besides, in experiment [6], the Ratio IC50 was more than 3. This compound yielded an IC50 at Thioredoxin reductase of 100 µM.
With `O=C(CCCCc1ccccc1)Nc1ccc(N2CCC(NCCn3cccn3)CC2)cc1`, the inhibition in experiment [1] was 12.3%; in experiment [2] it was 17.5%; in experiment [3], 24%; in experiment [4], 14.7%.
Consider `CC(c1c[nH]nc1-c1ccccc1)N1CCC(CCC(=O)Nc2ccccc2)CC1` (stereo not given), for which the inhibition came to 29.7% in experiment [1]; 34.3% in experiment [2]; 29.8% in experiment [3]; 38% in experiment [4]; 0% in experiment [5]. Moreover, the Ratio IC50 in experiment [6] is more than 20. At Thioredoxin reductase, this compound came in with a 50% inhibitory concentration (IC50) of 15 µM.
Regarding `Fc1cccc(Cl)c1CNc1ccc(N2CCCCC2)cc1`, the inhibition in experiment [1] was found to be 30%; in experiment [2] it was 51.7%; in experiment [3], 58.7%; in experiment [4], 41.7%; in experiment [5], 4.6%. For the same compound, the Ratio IC50 in experiment [6] is more than 10. For the same compound, at Thioredoxin reductase, inhibition was half-maximal at 15.3 µM (IC50).
As to `O=C(COc1ccccc1)Nc1ccc(N2CCC(NCc3cccc(-n4cccn4)c3)CC2)cc1`, the inhibition in experiment [1] turned out to be 11.2%; in experiment [2] it was 18.2%; in experiment [3] it was 22.1%; in experiment [4], 16.9%.
